# Screening data from PubChem BioAssay.
# CHRM4 antagonist: blocks acetylcholine activation of human M4 receptor; P08173; CHO-hM4 cells, ACh EC80, Fluo-8 calcium fluorescence; inhibition, % at 3 µM; 0.73% of 360,000 active;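 active = inhibition above its plate's cutoff, the mean inhibition of sample wells plus 3 SD, cut at about 27% in these data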;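 note: 0% = acetylcholine EC80 with DMSO and 100% = DMSO without agonist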
# Target sequence (P08173 whole entry, looked up): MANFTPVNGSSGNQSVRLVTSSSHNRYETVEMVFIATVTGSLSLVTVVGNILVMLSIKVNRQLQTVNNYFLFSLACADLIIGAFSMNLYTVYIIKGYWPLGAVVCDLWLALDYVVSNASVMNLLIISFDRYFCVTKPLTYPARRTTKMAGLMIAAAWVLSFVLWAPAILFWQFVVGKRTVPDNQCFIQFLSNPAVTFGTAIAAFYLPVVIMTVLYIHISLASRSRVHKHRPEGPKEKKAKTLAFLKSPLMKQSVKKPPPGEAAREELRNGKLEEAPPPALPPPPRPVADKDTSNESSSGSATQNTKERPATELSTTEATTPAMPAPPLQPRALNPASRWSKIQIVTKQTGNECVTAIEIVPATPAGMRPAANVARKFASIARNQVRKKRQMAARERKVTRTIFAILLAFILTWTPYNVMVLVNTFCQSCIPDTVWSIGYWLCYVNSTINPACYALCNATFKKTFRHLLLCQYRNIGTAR
# TAAR1 antag: antagonists of human TAAR1; Q96RJ0; CHO RD-HGA16 TAAR1, Fluo-8 calcium fluorescence, antagonist; inhibition, % at 3 µM; 1.5% of 360,000 active;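 active = inhibition above a per-plate cutoff, the mean inhibition of test compounds on that plate plus 3 SD, cut at about 49% in these data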;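 note: 0% = DMSO plus EC80 beta-PEA response and 100% = DMSO alone without agonist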
#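 System: CHO RD-HGA16 cells bearing hTAAR1. Reagent: EC80 β-phenethylamine stimulus. Schedule: seeding 17-24 h prior, 75-min 37 °C, 30-min RT dye loading. Signal: Fluo-8 intracellular calcium dye fluorescence, real-time kinetic reads. Read-out: % inhibition from peak post-agonist over basal fluorescence ratio. Benchmarks: vehicle wells and EC80 agonist wells. Replicates: n of 1.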
# TAAR1 ag: agonists of human TAAR1. Q96RJ0. activation, % at 3 µM. CHO RD-HGA16 TAAR1, Fluo-8 calcium fluorescence; vehicle wells 0%, saturating PEA agonist 100%. 0.99% of 360,000 active;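 active = activation above the mean activation of all test compounds in the run plus 3 SD, cut at about 38% in these data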
#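 Repeats: no replicates (n 1) | Material: CHO-derived RD-HGA16 cells with stable Gα16 and human TAAR1 | Technique: Kinetic Fluo-8 calcium fluorescence | Schedule: 17-24 h seeding, 75 min 37 °C dye, 30 min RT | Evaluation: % activation from peak over basal fluorescence ratio, DMSO-to-PEA scaled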
# CHRM4 agonist: agonists of human muscarinic M4 receptor (CHRM4). CHO-K1 hM4/Gqi5, Fluo-8 calcium fluorescence; vehicle 0%, full acetylcholine response 100%. activation, % at 3 µM. 0.14% of 360,000 active;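 active = activation above the run mean over all test wells plus 3 SD, cut at about 32% in these data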;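 note: peak over basal fluorescence ratio per well then scaled between controls; 0% = DMSO wells and 100% = acetylcholine at EC100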
# M4 PAM: CHRM4 positive allosteric modulation; P08173; CHO-K1 hM4/Gqi5, Fluo-8 calcium fluorescence, ACh EC20; 0% = ACh EC20, 100% = maximal ACh; activation, % at 3 µM; 0.4% of 360,000 active;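 active = activation above its plate's cutoff, the mean activation of sample wells plus 3 SD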
# Numbers without * were called inactive; nt = no result given. Shown are actives, neighbours in structure and some others; about 3% of the full set was active somewhere.
SMILES,CHRM4 antagonist,TAAR1 antag,TAAR1 ag,CHRM4 agonist,M4 PAM
Cc1cc(N2CCN(C(=O)OC(C)(C)C)C[C@@H]2C)ccc1N1C[C@@H](C)O[C@@H](C)C1,nt,-21,-2,nt,nt
COc1ccc(S(=O)(=O)N2CCC3CC2c2c(-c4ccc(C(F)(F)F)cc4)cccc23)cc1 (configuration not stated),1,-17,0,0,-3
CC(C)C[C@H]1CNC(=O)C(=O)N1C[C@@H]1CCCN1C[C@H](CC(C)C)N1C[C@H](Cc2ccccc2)N(CCc2ccccc2)C(=O)C1=O,1,-2,0,0,4
O=C(Nc1ccccc1)C1=C[C@H](c2csc3ccccc23)C[C@H](OCc2ccc(CO)cc2)O1,19,46,11,7,-3
Cc1ccc(OCCCCN2CCc3ccccc3C2)cc1,-2,-18,41*,2,-3
O=C(NNC(=O)c1cccc2ccccc12)c1ccc(-c2ccccc2)cc1,-7,37,12,20,-9
Cc1ccc(CNC(=O)[C@@H](Cc2ccccc2)NC(=O)[C@H]2O[C@@H](n3ccc(N)nc3=O)[C@H](O)[C@@H]2O)o1,nt,-3,1,nt,nt
CC(C)C[C@H]1COc2cc(Br)ccc2S(=O)(=O)N1Cc1cccc(Cl)c1,nt,-30,0,nt,nt
O=C(CCCc1ccccc1)c1ccc2c(c1)OCCO2,-1,-9,-1,-2,31*
COC(=O)c1ccccc1S(=O)(=O)N(Cc1ccco1)Cc1cc2cc(OC)ccc2[nH]c1=O,24,-4,8,15,-20
O=C(CSc1nc2ccccc2c(=O)n1-c1ccc(F)cc1)Nc1cc(S(=O)(=O)N2CCOCC2)ccc1Cl,30*,-12,5,4,-38
C[C@@]12C(=O)Nc3ccc(F)cc3C(=O)N1[C@H]1c3cc(Cl)ccc3OC[C@@H]1[C@@H]2c1ccccc1,16,7,1,2,-10
O=S1(=O)N[C@@H](Cc2ccccc2)COc2cccc(NCCO)c21,nt,14,0,nt,nt
Cc1cc(/C=C2\SC(=S)N(Cc3ccco3)C2=O)c(C)n1-c1ccccc1,2,14,2,2,-1
CC(C)(C)c1cc(CCC(=O)NNC(=S)NC(=O)c2ccccc2)cc(C(C)(C)C)c1O,4,nt,nt,37*,-10
O=C(O)c1ccc(NC(=O)c2cn(-c3ccccc3)nc2-c2cccc(Cl)c2)cc1,9,52*,6,2,-5
C/C(=N\Nc1ccc(C(F)(F)F)cn1)c1ccncc1,-10,-14,1,6,21*
O=C(NNC(=S)NC(=O)c1ccccc1[N+](=O)[O-])c1ccccc1[N+](=O)[O-],3,-5,0,0,6
Cn1c(N)c(C(=O)N2CCN(c3ccccc3)CC2)c(=O)n(C)c1=O,2,-26,6,0,-1
CCn1c(COc2ccccc2)nnc1SCC(=O)C(C)(C)C,-3,-26,5,4,26*
CCN1C(=N)N(c2ccccc2)C(=O)C(CC)(CC)C1=O,-4,-8,3,2,-6
COc1ccc(S(=O)(=O)N2CCCCC2c2cc(C(=O)Nc3ccc(F)c(Cl)c3)no2)cc1 (configuration not stated),1,13,0,0,-5
S=c1nc2ccccc2c2nc(-c3ccccc3Br)[nH]n12,1,6,3,2,-2
O=[N+]([O-])c1cccc(/C=N/n2cnnc2)c1,7,-17,0,0,20*
CCC1CCCCN1C(=O)c1cc(COc2ccc3ncccc3c2)on1 (configuration not stated),5,13,8,22,-12
SMILES,CHRM4 antagonist,TAAR1 antag,TAAR1 ag,CHRM4 agonist,M4 PAM
O=C(NC(=S)NNC(=O)c1ccccc1O)c1ccc([N+](=O)[O-])cc1,3,21,44*,0,0
O=C(NCCc1cccs1)C1CC(c2c(Cl)cccc2Cl)=NO1 (configuration not stated),-1,13,47*,3,1
CNC(=O)c1ccc(NC(=O)Nc2ccccc2)cc1,0,10,40*,3,-3
CCN(CC)CCOC(c1ccccc1)c1ccc(C)cc1 (configuration not stated),43*,-4,13,2,-17
CC(C)C[C@H](NC(=O)c1nc[nH]c1C(=O)N1CCN(C(=O)OC(C)(C)C)CC1)C(=O)OC(C)(C)C,1,4,0,0,25*
COc1ccc(S(=O)(=O)N2CCN(c3ccccn3)CC2)cc1[N+](=O)[O-],-4,-2,0,4,-3
CCN(CCNC(=O)C1CCN(Cc2nc(-c3cccc(Cl)c3)oc2C)CC1)c1ccccc1,3,-3,39*,26,-11
C=C1SC(Nc2c(C)cccc2C)=NC12CCCCC2,29*,-48,4,-1,-15
C=CCN=C1NC(CCc2ccccc2)C(C(=O)OC)=C(C)N1Cc1cccc(C(F)(F)F)c1 (configuration not stated),nt,33,25,nt,nt
CCN(CC)CCNC(=O)c1ccc(NC(=O)c2cccc(S(=O)(=O)Nc3ccc(C)cc3)c2)cc1,43*,-3,36,1,-20
COC(=O)C(Cc1ccc(OC(=O)c2ccccc2Cl)cc1)N1Cc2ccccc2C1=O (configuration not stated),14,59*,9,10,-15
CCCCCCOc1ccc(/C(C)=N/NC2=NCCN2)cc1[N+](=O)[O-],5,0,38*,5,17
Cc1cccc(NC(=O)c2ccc(N3C(=O)C4C5C=CC(C6CC56)C4C3=O)cc2)c1 (configuration not stated),5,68*,12,9,-9
COC(=O)C1=C(C)N(C)C(=NCc2ccc(OC)cc2)NC1c1ccc(F)cc1 (configuration not stated),nt,2,0,nt,nt
COc1ccccc1C1=CC(=O)C[C@H](c2ccc(Cl)cc2)C1,4,50*,15,1,-2
CCOc1ccc(S(=O)(=O)N2CCC(C(=O)Nc3ccccc3N3CCCC3)CC2)cc1,-30,-27,0,2,-1
C[C@H]1COc2cccc(NCCO)c2S(=O)(=O)N1,nt,2,0,nt,nt
Cc1cc(C)nc(/N=C(\N)Nc2ccc(OCc3ccccc3)cc2)n1,98*,106*,127*,111*,-28
CC(C)NC(=O)C1C(c2ccc(C(F)(F)F)cc2)=Nc2ccccc2N1C(=O)c1cccc2ccccc12 (configuration not stated),-14,-13,-2,1,-4
O=C(Nc1ccc(Cl)cc1)c1nc[nH]c1C(=O)NCCCCNC(=O)c1[nH]cnc1C(=O)Nc1ccc(Cl)cc1,7,52*,13,2,1
CC(C)(CC(=O)N1CCN(c2ccc(Cl)cc2)CC1)CC1=NS(=O)(=O)c2ccccc2N1,26*,64*,34,22,-18
Cc1cc(C(=O)CSc2nc3ccc(Cl)cc3[nH]2)c(C)n1CC1CCCO1 (configuration not stated),31*,43,12,12,-12
CC(C)C[C@H]1COc2cc(NCc3ccc(Cl)c(Cl)c3)ccc2S(=O)(=O)N1,nt,37,26,nt,nt
Cc1ccc2c(c1)C(=O)N1[C@H]3c4cc(Cl)ccc4OC[C@@H]3[C@H](c3ccccc3)[C@]1(C)C(=O)N2,4,4,0,0,-5
